The text below walks through data of PubChem BioAssay AID688 (PCMD, 2007).

The campaign covered roughly 27,000 compounds. About 250 (0.93%) were called active.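 How the source made its calls: active means mutant luminescence inhibited past about 50% while wild type luminescence and mutant growth stay under set limits (limit read from the data); inconclusive means mutant versus wild type luminescence inhibition gap past a set limit; inactive means the rest.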 The full list was thinned out, with actives kept by preference.

This assay can be described thus: mutant yeast GCN4 reporter luminescence inhibitors – S. cerevisiae, eIF2B-epsilon R284H, Beta-Glo luminescence, primary screen (AID 688). To be noted: GCN4-lacZ luminescence; growth inhibition: measured here: mutant yeast growth, toxicity, concentration not given here; inhibition: stronger effect = higher value, screened at 25 µM (by protocol). Put shortly:
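Assay system: yeast eIF2B-epsilon R284H mutant carrying GCN4–beta-galactosidase fusion / Buffer or medium: YPD / Incubation: 16 h growth with compound at 30 °C, 90 min Beta-Glo step / Detection: Beta-Glo luminescence after Z-buffer lysis, growth by 595 nm absorbance / Read-out: % inhibition of reporter signal and growth versus controls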
For `Cc1cc(NC(=O)CCC2COc3ccccc3O2)no1` (centres undefined), the inhibition (commonly the drop in the measured response relative to a control, in per cent) was -23.3% (inactive).

Regarding `O=C1c2ccccc2C(=O)N1CCCc1nc(-c2ccccc2)no1`, the growth inhibition came out at -5.56% and the inhibition was -17.2% (inactive).

As to `O=C(Nc1nc2ccc(S(=O)(=O)N3CCCC3)cc2s1)C1CCCO1` (centres undefined), the growth inhibition is -18.2% and the inhibition was 18.6% (inactive).

Regarding `O=C(O)CSc1nccn1-c1cccc(Cl)c1`, the growth inhibition was -14.3% and the inhibition is -8.74% (inactive).

As for `CC1(C)CC(=O)C=C(N2CCCC2)C1`, the inhibition was 30.3% (inactive).

As for `O=C(c1ccc2c(c1)OCO2)N1CCN(C(=O)c2ccco2)CC1`, the growth inhibition was 16.7% and the inhibition is 35.7% (inactive).

With `CCOC(=O)C1=C(C)NC2=C(C(=O)CC(C)(C)C2)C1c1ccsc1` (centres undefined), the growth inhibition stood at -7.5% and the inhibition was 9.79% (inactive).

For the compound `CCOC(=O)NC(C(F)(F)F)(C(F)(F)F)P(=O)(c1ccccc1)c1ccccc1`, the growth inhibition is -5.56% and the inhibition is -15.8% (inactive).

In the case of `O=P(O)(CP(=O)(c1ccccc1)c1ccccc1)c1ccccc1`, the growth inhibition was determined as 3.57% and the inhibition is -14.4% (inactive).

For the compound `CCOC(=O)C1=C(CSc2nnnn2C)N(C)C(=O)NC1c1ccccc1` (centres undefined), the growth inhibition was -2.7% and the inhibition was 19.9% (inactive).

Regarding `Cc1ccc(NC(=O)N2CCC(O)(c3cccnc3)CC2)cc1`, the growth inhibition is 12.8% and the inhibition was 17.2% (inactive).

Consider `Cc1nn(C)cc1CNC(=O)Nc1ccc(Cl)cc1`, for which the growth inhibition is -18.2% and the inhibition was -9.58% (inactive).

Turning to `CCOC(=O)CSc1nnc(CNC(=O)Cc2ccccc2)n1-c1ccccc1OC`, the growth inhibition came out at -1.72% and the inhibition is 36.1% (inactive).

Regarding `CCn1nccc1C(=O)Nc1ccc(Cl)c(Cl)c1`, the growth inhibition was -8.33% and the inhibition is 37.2% (inactive).

With `COc1ccc(NC(=O)Nc2ccc3nc(C)c(C)nc3c2)cc1`, the growth inhibition came to -13.5% and the inhibition was -3.08% (inactive).

Take `O=C(O)CSCC(=O)Nc1cccc(C(F)(F)F)c1`: the growth inhibition is 12.1% and the inhibition is 21.9% (inactive).

With `CCOc1ccc(N=C2SC(C(=O)O)CC(=O)N2C)cc1` (centres undefined), the growth inhibition was 12% and the inhibition was 24.2% (inactive).

Consider `CCCCCCSc1nsc(N)n1`, for which the growth inhibition was 5.56% and the inhibition was 30.6% (inactive).

With `CC(C)(C)c1ccc(C(=O)NCC(=O)OCN2C(=O)c3ccccc3C2=O)cc1`, the growth inhibition was -3.45% and the inhibition was 13.3% (inactive).

Turning to `Cc1ccc(C(=O)Nc2ccccc2C(=O)NC2CCCCC2)cc1S(=O)(=O)N1CCOCC1`, the growth inhibition is -23.3% and the inhibition was 29% (inactive).

In the case of `CCOCCn1c(C(C)C)nc2ccccc21`, the inhibition was -14.4% (inactive).

For the compound `CCCCNC(=O)C1CCCNC1=O` (centres undefined), the growth inhibition was 26.5% and the inhibition is 22.2% (inactive).

`CC(C)(C)NC(=O)c1cc(NC(=O)c2ccco2)cc(NC(=O)c2ccco2)c1`: the inhibition was 11.3% (inactive).

Turning to `COc1ccc(-c2cc(C(=O)NCc3ccco3)no2)cc1OC`, the growth inhibition was 2.7% and the inhibition was 19.9% (inactive).

As for `O=C(COc1ccccc1Cl)Nn1cnnc1`, the growth inhibition was -7.89% and the inhibition was 14.3% (inactive).

Consider `CC(C)COC(=O)c1ccc(NC(=O)C2C3C=CC(C3)C2C(=O)O)cc1` (centres undefined), for which the growth inhibition was 20.7% and the inhibition is 15.8% (inactive).

Consider `C=CCSC1=C(C#N)C(c2cc(Br)c(O)c(OC)c2)CC(=O)N1` (centres undefined), for which the growth inhibition is -19.1% and the inhibition was 17.8% (inactive).

Consider `COC(=O)c1cccc(N(C(=O)c2ccco2)C(C(=O)NC2CCCC2)c2ccco2)c1` (centres undefined), for which the inhibition was -17.9% (inactive).

For the compound `CC(C)C(=O)Nc1nnc(Sc2ccc(N(C)C)cc2)s1`, the growth inhibition is -33.3% and the inhibition is -11.6% (inactive).

In the case of `CC(C)CC(N=C1NC(C)(C)Cc2ccccc21)C(=O)O` (centres undefined), the growth inhibition came out at 21.1% and the inhibition was 6.22% (inactive).

As to `CCNC(=O)CN(c1ccc(C)cc1)S(=O)(=O)c1ccc(SC)cc1`, the growth inhibition is 13.8% and the inhibition is -15% (inactive).

As for `CCCCOC(=O)Cn1c(=N)n(CCN(CC)CC)c2ccccc21`, the growth inhibition is 19.4% and the inhibition was 17.1% (inactive).

In the case of `COc1ccccc1N=C1SC(C)CN1C(=O)C1CCC1` (centres undefined), the growth inhibition amounted to 4.55% and the inhibition was 26.9% (inactive).

As for `CC1(C)Cc2c(sc3nc(SCC(=O)NCc4ccccc4)n(-c4ccccc4)c(=O)c23)CS1`, the growth inhibition is -11.9% and the inhibition is -11% (inactive).

In the case of `Cn1c2c(c(=O)n(C)c1=O)C(c1cccc([N+](=O)[O-])c1)Nc1ccccc1O2` (centres undefined), the growth inhibition is -14.3% and the inhibition was 20.4% (inactive).

With `CC1(C)CC(=O)C=C(NCCCNC2CCCCC2)C1`, the growth inhibition came out at 8.06% and the inhibition was 53.4% (active).

With `COc1ccc(OC)c(-n2nnnc2SCC(=O)Nc2cc(C)ccc2OC)c1`, the growth inhibition stood at -24.1% and the inhibition is 30.4% (inactive).

With `COCCNC(=O)COc1ccccc1C`, the growth inhibition is 6.67% and the inhibition was 9.39% (inactive).

For `Cc1cc(C)n(-c2c(F)c(F)c(COC(=O)c3ccccc3)c(F)c2F)n1`, the growth inhibition is 23% and the inhibition was 20.8% (inactive).

With `Cn1c(SCC(=O)C(C)(C)C)nnc1-c1ccccn1`, the growth inhibition was 12.8% and the inhibition is 20.3% (inactive).

`Cc1c(C(=O)CN2CCOCC2)[nH]c2ccccc12`: the growth inhibition was 18.5% and the inhibition was 16.8% (inactive).

As to `COc1ccc(C2CC(=O)C=C(NCC3CCCO3)C2)cc1` (centres undefined), the growth inhibition is 10.8% and the inhibition is 17.6% (inactive).

On to `CN(Cc1nc2ccccc2c(=O)[nH]1)Cc1cc(=O)oc2ccc3ccccc3c12`, for which the growth inhibition worked out at 9.38% and the inhibition was 16.8% (inactive).

On to `Cc1ccc(-n2c(SCC(=O)Nc3ccc4c(c3)OCO4)nnc2-c2ccccn2)cc1`, for which the growth inhibition was -2.78% and the inhibition was -3.69% (inactive).

Regarding `O=C(Nc1nncs1)c1cccc(S(=O)(=O)N2CCCCC2)c1`, the growth inhibition was -27.3% and the inhibition is -2.85% (inactive).

For `O=C(CSc1nnnn1-c1ccccc1)NCc1ccco1`, the inhibition was -70.2% (inactive).

For `O=C(CSc1nnc(-c2ccccn2)n1-c1ccccc1)Nc1ccc2c(c1)OCO2`, the growth inhibition is -57.1% and the inhibition is 55.6% (active).

With `Cc1ccc(NC(=O)N2CCC(c3nc4c(nnn4Cc4c(F)cccc4Cl)c(=O)[nH]3)CC2)cc1`, the growth inhibition stood at 6.06% and the inhibition was 14.6% (inactive).

Consider `CC(=O)Nc1ccc(NC(=O)CSCc2cnn(-c3ccccc3)c2-n2cccc2)cc1`, for which the growth inhibition was -16.7% and the inhibition was 13.1% (inactive).

Consider `CCC(C(=O)NCc1ccc(OC)cc1)n1nc(C)n2c(cc3occc32)c1=O` (centres undefined), for which the growth inhibition was found to be -9.52% and the inhibition was 47% (inactive).

On to `O=C(NCC(=O)N(Cc1cccs1)C(C(=O)NC1CCCCC1)c1ccco1)c1cccs1` (centres undefined), for which the growth inhibition was found to be -12.9% and the inhibition was 9.07% (inactive).

For `Cc1cc(N2CCN(S(=O)(=O)c3ccc(C)c(C)c3)CC2)c2ccccc2n1`, the growth inhibition is 3.23% and the inhibition was 10.4% (inactive).

As for `Cc1cc(C)n(-c2cc(Oc3ccccc3)ncn2)n1`, the growth inhibition was -5.56% and the inhibition was 0% (inactive).

In the case of `OCCN1CCOCCOCCN(CCO)CCN(CCO)CC1`, the growth inhibition is -9.52% and the inhibition was 13.5% (inactive).

With `CCOC(=O)c1[nH]c2ccc(OC)cc2c1NC(=O)N1CCOCC1`, the inhibition is -48.6% (inactive).

With `O=C(Nc1ccc(S(=O)(=O)N2CCCC2)cc1Cl)C1=COCCO1`, the growth inhibition turned out to be -13.8% and the inhibition was 17.1% (inactive).

As to `CCCC(C)C(=O)Nc1ccc(NC(C)=O)cc1` (centres undefined), the growth inhibition is 2.78% and the inhibition was 11.4% (inactive).

As for `COc1ccc(Nc2nc(=O)[nH]nc2C)cc1`, the growth inhibition is 20.6% and the inhibition was 25.8% (inactive).

`COc1ccc(C2=NO[C@@H]3C(=O)N(Cc4ccccc4)C(=O)[C@H]23)cc1OC`: the growth inhibition is 14.3% and the inhibition is 7.78% (inactive).

In the case of `Cc1nc(N2CCOCC2)nc2c1CCCC2`, the growth inhibition was 15% and the inhibition was 16.9% (inactive).

Turning to `CC(C)(C)n1nnnc1C(c1ccc(Cl)cc1)N1CCSCC1` (centres undefined), the growth inhibition is -17.4% and the inhibition was 13.7% (inactive).

Take `Cc1ccc(C2=CSC3=NS(=O)(=O)CCN23)cc1C`: the growth inhibition was -2.38% and the inhibition is 1.24% (inactive).

In the case of `CCOc1ccc(NC(=O)CN(C)CC(=O)Nc2cccc(Cl)c2C)cc1OCC`, the growth inhibition came out at -23.8% and the inhibition is 30.2% (inactive).

Regarding `Cc1ccc2c(CSc3nncs3)cc(=O)oc2c1`, the growth inhibition amounted to -14.7% and the inhibition was -21.6% (inactive).

As for `O=C(NCc1ccc(Cl)c(Cl)c1)c1cccnc1`, the growth inhibition came out at -25% and the inhibition was 24.4% (inactive).

As for `COc1ccc(S(=O)(=O)N2CCCC(C(=O)N3CCN(C)CC3)C2)cc1C` (centres undefined), the growth inhibition was 6.9% and the inhibition was -4.21% (inactive).

`COCCOCCn1cnc2ccccc21`: the growth inhibition is 6.67% and the inhibition is 18.1% (inactive).

As for `O=C(Cc1ccccc1)Nc1c(C(=O)N2CCCCCC2)cnn1-c1ccccc1`, the growth inhibition came to 8.33% and the inhibition was -14.8% (inactive).

Regarding `CCOC(=O)c1cnc(SC)nc1Sc1ccc(Cl)cc1Cl`, the growth inhibition came out at 5% and the inhibition was 22.2% (inactive).

Turning to `C=CCn1c(SCCOc2ccc(OC)cc2)nnc1C(NC(=O)c1ccc(OC)cc1)C(C)C` (centres undefined), the growth inhibition turned out to be -10% and the inhibition is 21.4% (inactive).

`CCN(CC)CCCN1C(=O)C(=O)/C(=C(/O)c2c(C)nc3ccccn23)C1c1ccc(C)o1` (centres undefined): the growth inhibition was 3.45% and the inhibition is 7.68% (inactive).

For `COc1ccccc1NC(=O)CC(NCCN(C)C)C(=O)O` (centres undefined), the growth inhibition was found to be 18.9% and the inhibition is 15.2% (inactive).

Consider `CCCNC(=O)NCc1ccc(N2CCCC2=O)cc1`, for which the growth inhibition was 12.5% and the inhibition was 10.8% (inactive).

For the compound `Cc1ccc(-n2c(SCC(=O)Nc3ccc4c(c3)OCO4)nnc2-c2ccoc2C)cc1`, the inhibition was -19.2% (inactive).

On to `Cc1cc(Oc2ccccc2)nc(N2CCOCC2)n1`, for which the growth inhibition was 5.41% and the inhibition was 12.4% (inactive).

Regarding `COc1ccc(OC)c(NC(=O)CN2CCN(C(=O)c3ccco3)CC2)c1`, the growth inhibition stood at 18.5% and the inhibition is 17.4% (inactive).

Turning to `CCOCN(C(=O)Cn1c(C(C)O)nc2ccccc21)c1c(C)cccc1CC` (centres undefined), the growth inhibition is -7.69% and the inhibition is 20.1% (inactive).

For `C=CCNC(=O)CCCC(=O)NCC=C`, the growth inhibition was -4.76% and the inhibition is -58.7% (inactive).

For the compound `O=C(CSc1nnc(-c2cccnc2)n1CCc1ccccc1)NCc1ccccc1`, the inhibition was -28.6% (inactive).

With `N=c1c2c3c(sc2ncn1CCCN1CCOCC1)CCCCC3`, the growth inhibition worked out at 3.7% and the inhibition is 23% (inactive).

`CCCCCCc1cc2cc(-c3nnc(-c4cccc(OC)c4)o3)c(=O)oc2cc1O`: the inhibition was -37.6% (inactive).

Take `CC(C)(C)NC(=O)Cn1c(SCC(=O)Nc2nccs2)nc2ccccc21`: the growth inhibition is -29.4% and the inhibition was 0.21% (inactive).

For the compound `CCN(CC(=O)NC1CCS(=O)(=O)C1)c1nc(-c2cccnc2)nc2ccccc12` (centres undefined), the growth inhibition was -30.9% and the inhibition was 20.1% (inactive).

As to `c1ccc(CCc2nc(-c3ccncc3)no2)cc1`, the growth inhibition is 15.2% and the inhibition is 50.4% (active).

Turning to `CC1=C(C(=O)Nc2ccccc2)C(c2ccco2)C(C#N)=C(SCC(N)=O)N1` (centres undefined), the growth inhibition worked out at -15% and the inhibition was 11.1% (inactive).

`CCCSC1=C(C#N)C(c2ccccc2C)C(C(=O)OC)C(=O)N1` (centres undefined): the growth inhibition is 12% and the inhibition is -22.6% (inactive).

As for `CCOC(=O)CN1C(=O)C(=O)c2cc(C)ccc21`, the growth inhibition came out at -4.55% and the inhibition was 21.8% (inactive).
